Measurements taken from ChEMBL document CHEMBL4229550, “An antimycobacterial pleuromutilin analogue effective against dormant bacilli” (Bioorg Med Chem, 2018).
Values after ≈ are worked out from the molar mass of the structure shown. Active and inactive are the calls of the source. No cut-off for these calls is given here.

What was measured:
Escherichia coli [1] = test: Antibacterial activity against Escherichia coli ATCC 10798 incubated for 24 hrs under aerobic condition by MABA; type: functional; details: ATCC 10798, 24 h, read-out: MIC100
How it was run: (§1)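 Mid-log cultures at OD 0.5 were exposed to serial dilutions under aerobic conditions at 37 °C for 24 h. Resazurin was then added from a 0.08% stock for 1 h. MIC100 was the lowest concentration where the dye stayed blue (pink means growth). Absorbance was also read at 570 and 600 nm.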

[2] = tested on: Mycobacterium tuberculosis; test: Bactericidal activity against replicating Mycobacterium tuberculosis H37Rv incubated for 15 days under aerobic condition by MABA; type: functional; details: 360 h
How it was run: (§2)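 Mtb H37Rv grown in 7H9/OADC at 37 °C with shaking to OD600 0.5. The 0.5-OD culture is exposed aerobically to serial dilutions for 15 days at 37 °C. Resazurin (0.02% stock) is then added for 4 h at 37 °C with shaking.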

Erythrocyte = test: Hemolytic activity in sheep erythrocytes after 2 hrs; type: ADME, cell-based; details: Ovis aries
How it was run: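 Washed heparinized sheep erythrocytes at 3% in buffer pH 7.4 were treated with 2–200 µg/mL for 2 h at 37 °C with gentle shaking. Triton X-100 (0.01–1%) was the positive control and PEG:H2O diluent the negative control. Released hemoglobin was read at OD540 and % hemolysis calculated against both controls.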

Streptococcus salivarius [3] = test: Antibacterial activity against Streptococcus salivarius […] incubated for 24 hrs under aerobic condition by MABA; type: functional; details: read-out: MIC100
How it was run: (§3)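 Resazurin was then added from a 0.08% stock for 1 h. MIC100 was the lowest concentration where the dye stayed blue (pink means growth). Absorbance was also read at 570 and 600 nm.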

Staphylococcus aureus [4] = test: Antibacterial activity against Staphylococcus aureus ATCC 25923 incubated for 24 hrs under aerobic condition by MABA; type: functional; details: ATCC 25923, 24 h, read-out: MIC100; how it was run: as §1
Staphylococcus aureus [5] = test: Bactericidal activity against Staphylococcus aureus incubated for 24 hrs under aerobic condition by MABA; type: functional
[6] = tested on: Mycolicibacterium smegmatis; test: Antibacterial activity against Mycobacterium smegmatis ATCC 607 incubated for 48 hrs under aerobic condition by MABA; type: functional; details: ATCC 607, 48 h, read-out: MIC100
How it was run: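 Mid-log culture at OD 0.5 was incubated with serial dilutions aerobically at 37 °C for 48 h. Resazurin was then added from a 0.08% stock for 1 h. MIC100 was the lowest concentration that stayed blue; absorbance was also read at 570/600 nm.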

Streptococcus salivarius [7] = test: Bactericidal activity against Streptococcus salivarius ATCC 6301 incubated for 24 hrs under aerobic condition by MABA; type: functional; details: ATCC 6301, 24 h
Staphylococcus aureus [8] = test: Bactericidal activity against Staphylococcus aureus BAA 1683 incubated for 24 hrs under aerobic condition by MABA; type: functional; details: BAA 1683, 24 h
Enterococcus faecalis [9] = test: Bactericidal activity against Enterococcus faecalis ATCC 349 incubated for 24 hrs under aerobic condition by MABA; type: functional; details: ATCC 349, 24 h
Escherichia coli [10] = test: Inhibition of protein translation/transcription in Escherichia coli S30 cell extract at 0.1 ug/ml using circular DNA with pBESTluc after 60 mins by luciferase reporter gene assay; type: functional
How it was run: (§4)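 Coupled transcription/translation used E. coli S30 extract, amino acid mix and premix, with the pBESTluc template carrying firefly luciferase under the tac promoter. Compounds were added in DMSO and reactions were started with DNA. Incubation was 60 min at 37 °C, stopped on ice, and luciferase was read after adding assay substrate.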

[11] = tested on: Mycobacterium tuberculosis; test: Antibacterial activity against Mycobacterium tuberculosis; type: functional; details: read-out: MIC100; how it was run: as §2
Staphylococcus aureus [12] = test: Bactericidal activity against Staphylococcus aureus BAA 44 incubated for 24 hrs under aerobic condition by MABA; type: functional; details: BAA 44, 24 h
[13] = tested on: Mycobacterium tuberculosis; test: Bactericidal activity against Mycobacterium tuberculosis H37Rv at 2 times MIC measured every 24 hrs up to 12 days by time kill assay relative to control; type: functional
How it was run: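 Mid-log H37Rv (OD 0.5) is diluted to OD 0.25 and exposed at MIC, 2×MIC or 4×MIC. Every 24 h cultures are diluted 10- to 10,000-fold and plated on 7H10/OADC agar. Plates are incubated 15 days at 37 °C before colony counts.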

Staphylococcus aureus [14] = test: Bactericidal activity against Staphylococcus aureus BAA 2094 incubated for 24 hrs under aerobic condition by MABA; type: functional; details: BAA 2094, 24 h
[15] = tested on: Mycolicibacterium smegmatis; test: Bactericidal activity against Mycobacterium smegmatis ATCC 607 incubated for 48 hrs under aerobic condition by MABA; type: functional; details: ATCC 607, 48 h
Streptococcus pneumoniae [16] = test: Bactericidal activity against Streptococcus pneumoniae ATCC 6301 incubated for 24 hrs under aerobic condition by MABA; type: functional; details: ATCC 6301, 24 h
Staphylococcus aureus [17] = test: Antibacterial activity against Staphylococcus aureus BAA 2094 incubated for 24 hrs under aerobic condition by MABA; type: functional; details: BAA 2094, 24 h, read-out: MIC100; how it was run: as §3
[18] = tested on: Mycobacterium tuberculosis; test: Antibacterial activity against replicating Mycobacterium tuberculosis H37Rv incubated for 15 days under aerobic condition by MABA; type: functional; details: 360 h, read-out: MIC100; how it was run: as §2
Acinetobacter baumannii [19] = test: Bactericidal activity against Acinetobacter baumannii ATCC 19606 incubated for 24 hrs under aerobic condition by MABA; type: functional; details: ATCC 19606 = CIP 70.34 = JCM 6841, 24 h
Staphylococcus aureus [20] = test: Antibacterial activity against Staphylococcus aureus BAA 44 incubated for 24 hrs under aerobic condition by MABA; type: functional; details: BAA 44, 24 h, read-out: MIC100; how it was run: as §1
Staphylococcus aureus [21] = test: Antibacterial activity against Staphylococcus aureus BAA 1683 incubated for 24 hrs under aerobic condition by MABA; type: functional; details: BAA 1683, 24 h, read-out: MIC100; how it was run: as §1
Enterococcus faecalis [22] = test: Antibacterial activity against Enterococcus faecalis ATCC 19433 incubated for 24 hrs under aerobic condition by MABA; type: functional; details: ATCC 19433, 24 h, read-out: MIC100; how it was run: as §1
Streptococcus pneumoniae [23] = test: Antibacterial activity against Streptococcus pneumoniae ATCC 6301 incubated for 24 hrs under aerobic condition by MABA; type: functional; details: ATCC 6301, 24 h, read-out: MIC100; how it was run: as §1
[24] = Half life in Sprague-Dawley rat liver microsomes at 500 ng/ml preincubated for 5 mins followed by NADPH addition by C-MS/MS analysis; type: ADME, microsome
Clostridioides difficile = test: Bactericidal activity against Clostridium difficile ATCC 700057 incubated for 24 hrs […] by MABA; type: functional; details: ATCC 700057, 24 h
Klebsiella pneumoniae [25] = test: Antibacterial activity against Klebsiella pneumoniae ATCC 12019 incubated for 24 hrs under aerobic condition by MABA; type: functional; details: ATCC 12019, 24 h, read-out: MIC100; how it was run: as §1
Bacillus subtilis [26] = test: Antibacterial activity against Bacillus subtilis ATCC 6051 incubated for 24 hrs under aerobic condition by MABA; type: functional; details: ATCC 6051, 24 h, read-out: MIC100; how it was run: as §1
Bacillus subtilis [27] = test: Bactericidal activity against Bacillus subtilis ATCC 6051 incubated for 24 hrs under aerobic condition by MABA; type: functional; details: ATCC 6051, 24 h
Escherichia coli [28] = test: Inhibition of protein translation/transcription in Escherichia coli S30 cell extract at 0.5 ug/ml using circular DNA with pBESTluc after 60 mins by luciferase reporter gene assay; type: functional; how it was run: as §4
Staphylococcus aureus [29] = test: Bactericidal activity against Staphylococcus aureus ATCC 25923 incubated for 24 hrs under aerobic condition by MABA; type: functional; details: ATCC 25923, 24 h
Klebsiella pneumoniae [30] = test: Bactericidal activity against Klebsiella pneumoniae ATCC 12019 incubated for 24 hrs under aerobic condition by MABA; type: functional; details: ATCC 12019, 24 h
Vero = test: Cytotoxicity against African green monkey Vero cells assessed as reduction in cell viability after 72 hrs by MTT assay; type: cell-based; details: Chlorocebus sabaeus
How it was run: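 Vero cells were grown in complete EMEM with 10% FBS and exposed for 72 h to 0.78–200 µg/mL. The medium was then swapped for phenol-red-free EMEM and MTT was added. Formazan absorbance was read at 570 nm to give IC50.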

Enterococcus faecalis [31] = test: Antibacterial activity against Enterococcus faecalis ATCC 349 incubated for 24 hrs under aerobic condition by MABA; type: functional; details: ATCC 349, 24 h, read-out: MIC100; how it was run: as §1
Escherichia coli [32] = test: Bactericidal activity against Escherichia coli ATCC 10798 incubated for 24 hrs under aerobic condition by MABA; type: functional; details: ATCC 10798, 24 h
Acinetobacter baumannii [33] = test: Antibacterial activity against Acinetobacter baumannii ATCC 19606 incubated for 24 hrs under aerobic condition by MABA; type: functional; details: ATCC 19606 = CIP 70.34 = JCM 6841, 24 h, read-out: MIC100; how it was run: as §1
Staphylococcus aureus [34] = test: Antibacterial activity against Staphylococcus aureus incubated for 24 hrs under aerobic condition by MABA; type: functional; details: read-out: MIC100; how it was run: as §3
[35] = Selectivity index, ratio of IC50 for African green monkey Vero cells to MIC100 for replicating Mycobacterium tuberculosis H37Rv by MABA; type: toxicity; details: read-out: Selectivity Index
How it was run: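 Vero cells are cultured in EMEM with 10% FBS and exposed for 72 h to 0.78–200 µg/mL. Medium is switched to phenol-red-free EMEM, MTT is added, and formazan is read at 570 nm to give IC50. The selectivity index is Vero IC50 divided by the MABA MIC.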

Enterococcus faecalis [36] = test: Bactericidal activity against Enterococcus faecalis ATCC 19433 incubated for 24 hrs under aerobic condition by MABA; type: functional; details: ATCC 19433, 24 h

`CC[C@]1(C)C[C@@H](OC(=O)CSC(C)(C)CNC(=O)[C@H](N)CC(C)C)[C@]2(C)[C@H](C)CC[C@]3(CCC(=O)[C@H]32)[C@@H](C)[C@@H]1O` showed an MIC (Escherichia coli [1]) of 12.5 µg/mL (≈ 21.5 µM), an MBC [2] of 0.77 µg/mL (≈ 1.33 µM) and an IC50 (Erythrocyte) of over 200 µM. For the same compound, the MIC (Streptococcus salivarius [3]) was 0.4 µg/mL (≈ 0.689 µM), the MIC (Staphylococcus aureus [4]) was over 25 µg/mL and the MBC (Staphylococcus aureus [5]) was 0.8 µg/mL (≈ 1.38 µM). The MIC [6] was 6.25 µg/mL (≈ 10.8 µM), the MBC (Streptococcus salivarius [7]) was over 25 µg/mL and the MBC (Staphylococcus aureus [8]) was over 25 µg/mL. For the same compound, the MBC (Enterococcus faecalis [9]) was over 25 µg/mL, the inhibition (Escherichia coli [10]) was “Active” and the MIC [11] was under 6.25 µg/mL. It also gave an MBC (Staphylococcus aureus [12]) of over 25 µg/mL, an Activity [13] of 100% and an MBC (Staphylococcus aureus [14]) of over 25 µg/mL. It also gave an MBC [15] of 25 µg/mL (≈ 43 µM), an MBC (Streptococcus pneumoniae [16]) of over 25 µg/mL and an MIC (Staphylococcus aureus [17]) of over 25 µg/mL. The MIC [18] was 0.78 µg/mL (≈ 1.34 µM), the MBC (Acinetobacter baumannii [19]) was 12.5 µg/mL (≈ 21.5 µM) and the MIC (Staphylococcus aureus [20]) was over 25 µg/mL. It also gave an MIC (Staphylococcus aureus [21]) of over 25 µg/mL, an MIC (Enterococcus faecalis [22]) of 12.5 µg/mL (≈ 21.5 µM) and an MIC (Streptococcus pneumoniae [23]) of 25 µg/mL (≈ 43 µM). For the same compound, the t1/2 [24] was under 5 min, the MBC (Clostridioides difficile) was 1.56 µg/mL (≈ 2.69 µM) and the MIC (Klebsiella pneumoniae [25]) was 25 µg/mL (≈ 43 µM). The MIC (Bacillus subtilis [26]) was 12.5 µg/mL (≈ 21.5 µM), the MBC (Bacillus subtilis [27]) was 25 µg/mL (≈ 43 µM) and the inhibition (Escherichia coli [28]) was “Active”. It also gave an MBC (Staphylococcus aureus [29]) of over 25 µg/mL, an MBC (Klebsiella pneumoniae [30]) of over 25 µg/mL and an IC50 (Vero) of 25 µg/mL (≈ 43 µM). It also gave an MIC (Enterococcus faecalis [31]) of over 25 µg/mL, an MBC (Escherichia coli [32]) of over 25 µg/mL and an MIC (Acinetobacter baumannii [33]) of 9.38 µg/mL (≈ 16.1 µM). The MIC (Staphylococcus aureus [34]) was 0.4 µg/mL (≈ 0.689 µM), the selectivity ratio [35] was 32 and the MBC (Enterococcus faecalis [36]) was 25 µg/mL (≈ 43 µM).
`CC[C@@H](CO)NCCN[C@@H](CC)CO` [ETHAMBUTOL] showed an MIC [18] of 0.78 µg/mL (≈ 3.82 µM), an IC50 (Vero) of over 200 µg/mL and a selectivity ratio [35] of over 256.
